According to ChEMBL document CHEMBL4138271, “Crystal Structures and Human Leukemia Cell Apoptosis Inducible Activities of Parthenolide Analogues Isolated from Piptocoma rufescens” (J Nat Prod, 2018):
Active and inactive are the calls of the source. The calls are words filed in the database; no cut-off is given here.

What was measured:
[1] = tested on: EOL1; assay: Induction of apoptosis in human EOL-1 cells assessed as caspase-3 activation at 10 uM after 72 hrs by immunoblotting analysis; format: functional, cell-based
Outline: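 EOL-1 cells (RPMI 1640, 10% FBS, 37 °C, 5% CO2) exposed 72 h; compounds at 10 μM, PKC412 at 10 nM. Harvested, PBS-washed, lysed in hypertonic NP-40 buffer with protease/phosphatase inhibitors; SDS-PAGE, PVDF transfer, rabbit monoclonal cleaved caspase-3 (Asp175) antibody 12 h, secondary 1 h, chemiluminescent detection; β-actin loading control. Representative blots of three independent experiments.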

[2] = tested on: MOLM-13; assay: Induction of apoptosis in human MOLM13 cells assessed as necrotic cells at 1.8 uM after 24 hrs by Annexin-V FITC/7-AAD staining based flow cytometric method (reference value: 0%); format: functional
[3] = tested on: MOLM-13; assay: Cytotoxicity against human MOLM13 cells after 72 hrs by MTS assay; format: functional, cell-based; conditions: MOLM-13, 72 h
[4] = tested on: MOLM-13; assay: Induction of apoptosis in human MOLM13 cells assessed as early apoptotic cells at 0.26 uM after 24 hrs by Annexin-V FITC/7-AAD staining based flow cytometric method (reference value: 11.8%); format: functional
[5] = tested on: MOLM-13; assay: Induction of apoptosis in human MOLM13 cells assessed as late apoptotic cells at 0.59 uM after 24 hrs by Annexin-V FITC/7-AAD staining based flow cytometric method (reference value: 1.43%); format: functional
[6] = tested on: MOLM-13; assay: Induction of apoptosis in human MOLM13 cells assessed as early apoptotic cells at 1.8 uM after 24 hrs by Annexin-V FITC/7-AAD staining based flow cytometric method (reference value: 11.8%); format: functional
[7] = tested on: EOL1; assay: Induction of apoptosis in human EOL-1 cells assessed as live cells at 0.59 uM after 24 hrs by Annexin-V FITC/7-AAD staining based flow cytometric method (reference value: 97.5%); format: functional
[8] = tested on: EOL1; assay: Induction of apoptosis in human EOL-1 cells assessed as late apoptotic cells at 0.59 uM after 24 hrs by Annexin-V FITC/7-AAD staining based flow cytometric method (reference value: 0.535%); format: functional
[9] = tested on: EOL1; assay: Induction of apoptosis in human EOL-1 cells assessed as necrotic cells at 1.8 uM after 24 hrs by Annexin-V FITC/7-AAD staining based flow cytometric method (reference value: 0.032%); format: functional
[10] = tested on: MOLM-13; assay: Induction of apoptosis in human MOLM13 cells assessed as necrotic cells at 0.59 uM after 24 hrs by Annexin-V FITC/7-AAD staining based flow cytometric method (reference value: 0%); format: functional
[11] = tested on: MOLM-13; assay: Induction of apoptosis in human MOLM13 cells assessed as late apoptotic cells at 0.26 uM after 24 hrs by Annexin-V FITC/7-AAD staining based flow cytometric method (reference value: 1.43%); format: functional
[12] = tested on: EOL1; assay: Induction of apoptosis in human EOL-1 cells assessed as live cells at 1.8 uM after 24 hrs by Annexin-V FITC/7-AAD staining based flow cytometric method (reference value: 97.5%); format: functional
[13] = tested on: MOLM-13; assay: Induction of apoptosis in human MOLM13 cells assessed as live cells at 0.26 uM after 24 hrs by Annexin-V FITC/7-AAD staining based flow cytometric method (reference value: 86.8%); format: functional
[14] = tested on: EOL1; assay: Induction of apoptosis in human EOL-1 cells assessed as early apoptotic cells at 1.8 uM after 24 hrs by Annexin-V FITC/7-AAD staining based flow cytometric method (reference value: 1.94%); format: functional
[15] = target: Transcription factor p65 (Homo sapiens) (UniProt Q04206); assay: Inhibition of NFkappaB p65 in human EOL-1 cells at 10 uM after 72 hrs by immunoblotting method; format: cell-based
Transcription factor p65 (Homo sapiens), sequence (Q04206 whole entry): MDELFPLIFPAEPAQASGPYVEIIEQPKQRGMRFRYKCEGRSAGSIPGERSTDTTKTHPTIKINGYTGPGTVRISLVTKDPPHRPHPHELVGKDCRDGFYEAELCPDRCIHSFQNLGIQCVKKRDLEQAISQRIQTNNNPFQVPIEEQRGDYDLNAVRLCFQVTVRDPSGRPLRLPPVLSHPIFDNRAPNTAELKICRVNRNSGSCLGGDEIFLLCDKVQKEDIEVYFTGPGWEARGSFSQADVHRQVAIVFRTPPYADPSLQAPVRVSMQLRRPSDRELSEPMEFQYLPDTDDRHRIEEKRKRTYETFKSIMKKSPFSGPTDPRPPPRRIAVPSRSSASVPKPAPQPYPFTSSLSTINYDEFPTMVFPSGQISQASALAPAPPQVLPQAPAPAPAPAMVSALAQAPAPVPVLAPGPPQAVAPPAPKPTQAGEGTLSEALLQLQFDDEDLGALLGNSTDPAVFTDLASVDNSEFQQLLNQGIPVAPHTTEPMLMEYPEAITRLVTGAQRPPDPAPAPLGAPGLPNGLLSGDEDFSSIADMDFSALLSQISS
Outline: (§1)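 MOLM-13 or EOL-1 cells treated 72 h at 10 μM. Cells washed in ice-cold PBS and lysed in hypertonic NP-40 buffer (10 mM HEPES pH 7.5, 0.5 M NaCl) with protease/phosphatase inhibitors. Protein measured by BCA; SDS-PAGE onto PVDF. Probed 12 h with rabbit monoclonal NF-κB-p65 antibody, goat β-actin as loading control, then chemiluminescence. Blots representative of three independent experiments.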

[16] = tested on: HT-29; assay: Cytotoxicity against human HT-29 cells after 72 hrs by MTS assay; format: functional, cell-based; conditions: HT-29, 72 h
[17] = tested on: EOL1; assay: Synergistic antileukemic activity against human EOL-1 cells assessed as concentration required for <= 75% cell survival after 72 hrs in presence of midostaurin by CellTiter 96 AQueous One solution cell proliferation assay; format: functional
[18] = target: Transcription factor p65 (Homo sapiens) (UniProt Q04206); assay: Inhibition of NFkappaB p65 in human MOLM13 cells at 10 uM after 72 hrs by immunoblotting method; format: cell-based; outline: as §1
[19] = tested on: MOLM-13; assay: Synergistic antileukemic activity against human MOLM13 cells assessed as concentration required for <= 75% cell survival after 72 hrs in presence of midostaurin by CellTiter 96 AQueous One solution cell proliferation assay; format: functional
[20] = tested on: MOLM-13; assay: Induction of apoptosis in human MOLM13 cells assessed as necrotic cells at 0.26 uM after 24 hrs by Annexin-V FITC/7-AAD staining based flow cytometric method (reference value: 0%); format: functional
[21] = tested on: EOL1; assay: Induction of apoptosis in human EOL-1 cells assessed as late apoptotic cells at 0.26 uM after 24 hrs by Annexin-V FITC/7-AAD staining based flow cytometric method (reference value: 0.535%); format: functional
[22] = tested on: EOL1; assay: Induction of apoptosis in human EOL-1 cells assessed as early apoptotic cells at 0.59 uM after 24 hrs by Annexin-V FITC/7-AAD staining based flow cytometric method (reference value: 1.94%); format: functional
[23] = tested on: EOL1; assay: Induction of apoptosis in human EOL-1 cells assessed as live cells at 0.26 uM after 24 hrs by Annexin-V FITC/7-AAD staining based flow cytometric method (reference value: 97.5%); format: functional
[24] = tested on: EOL1; assay: Induction of apoptosis in human EOL-1 cells assessed as early apoptotic cells at 0.26 uM after 24 hrs by Annexin-V FITC/7-AAD staining based flow cytometric method (reference value: 1.94%); format: functional
[25] = tested on: EOL1; assay: Induction of apoptosis in human EOL-1 cells assessed as late apoptotic cells at 1.8 uM after 24 hrs by Annexin-V FITC/7-AAD staining based flow cytometric method (reference value: 0.535%); format: functional
[26] = tested on: MOLM-13; assay: Induction of apoptosis in human MOLM13 cells assessed as early apoptotic cells at 0.59 uM after 24 hrs by Annexin-V FITC/7-AAD staining based flow cytometric method (reference value: 11.8%); format: functional
[27] = tested on: EOL1; assay: Induction of apoptosis in human EOL-1 cells assessed as necrotic cells at 0.59 uM after 24 hrs by Annexin-V FITC/7-AAD staining based flow cytometric method (reference value: 0.032%); format: functional
[28] = tested on: MOLM-13; assay: Induction of apoptosis in human MOLM13 cells assessed as caspase-3 activation at 10 uM after 72 hrs by immunoblotting analysis; format: functional, cell-based
Outline: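 MOLM-13 cells treated 72 h with test compounds at 10 μM or PKC412 at 10 nM. Cells washed in ice-cold PBS, lysed at 10^8 cells/mL in NP-40 hypertonic buffer (pH 7.5) with protease/phosphatase inhibitors, then run on SDS-PAGE and PVDF. Blots probed 12 h with rabbit monoclonal cleaved caspase-3 (Asp175), β-actin as loading control. Representative of three independent experiments.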

[29] = tested on: MOLM-13; assay: Induction of apoptosis in human MOLM13 cells assessed as live cells at 0.59 uM after 24 hrs by Annexin-V FITC/7-AAD staining based flow cytometric method (reference value: 86.8%); format: functional
[30] = tested on: MOLM-13; assay: Induction of apoptosis in human MOLM13 cells assessed as live cells at 1.8 uM after 24 hrs by Annexin-V FITC/7-AAD staining based flow cytometric method (reference value: 86.8%); format: functional
[31] = tested on: EOL1; assay: Cytotoxicity against human EOL-1 cells after 72 hrs by MTS assay; format: functional, cell-based; conditions: EOL1, 72 h
[32] = tested on: EOL1; assay: Induction of apoptosis in human EOL-1 cells assessed as necrotic cells at 0.26 uM after 24 hrs by Annexin-V FITC/7-AAD staining based flow cytometric method (reference value: 0.032%); format: functional
[33] = tested on: MOLM-13; assay: Induction of apoptosis in human MOLM13 cells assessed as late apoptotic cells at 1.8 uM after 24 hrs by Annexin-V FITC/7-AAD staining based flow cytometric method (reference value: 1.43%); format: functional

inhibition [15]: Active | inhibition [18]: Active
SMILES: C=C(C)C(=O)O[C@H]1C[C@@]2(C)OC(=CC2=O)/C(C)=C\[C@H]2OC(=O)C(=C)[C@H]12
Activity [1]: Active | Activity [2]: 9.96% | IC50 [3]: 1100 nM | Activity [4]: 6.62% | Activity [5]: 2.42% | Activity [6]: 1.25% | Activity [7]: 92.6% | Activity [8]: 4.42% | Activity [9]: 4.7% | Activity [10]: 0.214% | Activity [11]: 0.097% | Activity [12]: 25.9% | Activity [13]: 92.3% | Activity [14]: 0.24% | IC50 [16]: 260 nM | Activity [17]: 0.59 µM | Activity [19]: 0.44 µM | Activity [20]: 0.08% | Activity [21]: 0.568% | Activity [22]: 2.66% | Activity [23]: 97.5% | Activity [24]: 1.9% | Activity [25]: 69.1% | Activity [26]: 10.9% | Activity [27]: 0.301% | Activity [28]: Active | Activity [29]: 86.5% | Activity [30]: 1.66% | IC50 [31]: 1000 nM | Activity [32]: 0.032% | Activity [33]: 87.1%
